The values below come from ChEMBL document CHEMBL1124844, “Synthesis and biological activities of novel 5-(2-acylethynyl)uracils” (J Med Chem, 1990).

Experiment [1] relates to CCRF-CEM. As to the kind of experiment: Effect on CCRF-CEM cells (human lymphoblastoid cells) in culture. It is filed as functional, cell-based. A digest of the protocol: (§1)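 Murine L1210/0 leukemia and human CCRF-CEM lymphoblastoid cells incubated at 37 °C for 48 h over a range of compound concentrations. Growth inhibition read as IC50 (μM).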
The nature of experiment [2]: Effect on the survival of mice bearing ascites tumor at the dose of 140 mg/kg. Format: functional, Mus musculus. Put shortly:
(§2)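 Swiss mice (18–20 g) inoculated ip on day 0 with 1 × 10⁶ EAC cells drawn from a 10–20 day donor tumor. Compounds homogenized in normal saline with 10% propylene glycol and given ip starting 24 h later, as single dose or daily for 7 days. Five mice per dose; vehicle-only controls. Survival read as median survival time (days).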

The subject of experiment [3] is L1210. Description: (§3) Effect on L1210/0 cells in culture. The settings on record: Mus musculus. Format: functional, cell-based. A digest of the protocol:
as §1

Experiment [4] is described as follows: Effect on the survival of mice bearing ascites tumor in extremes treated at the dose of 20 mg/kg. It is filed as functional, Mus musculus. A digest of the protocol: (§4)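 EAC-bearing Swiss mice given ip compound in saline/10% propylene glycol, single dose or daily for 7 days, starting 24 h after ip inoculation of 1 × 10⁶ cells. Five mice per dose; vehicle controls. Value is the range (shortest to longest) of survival days in the treated group.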

A short description of experiment [5]: Effect on the survival of mice bearing ascites tumor in extremes treated at the dose of 30 mg/kg. It is filed as functional, Mus musculus. A digest of the protocol:
as §4

Experiment [6] can be described thus: Drug evaluation at the dose of 20 mg/kg by counting the average ascites cells number; 59/165. Format: functional, Mus musculus. Put shortly:
(§5)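 EAC cells drawn from Swiss mouse bearing a 10–20 day tumor, diluted and counted; Swiss mice (18–20 g) inoculated ip with 1 × 10⁶ cells in 0.2 mL on day 0. Dosing ip once daily on days 1–7, in normal saline with 10% propylene glycol; controls given vehicle. Five animals per dose group. Tumor cell counts and ascitic fluid weight compared, treated (T) vs control (C).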

Experiment [7] is described as follows: Effect on the survival of mice bearing ascites tumor in percent controls at the dose of 140 mg/kg. Format: functional, Mus musculus. Put shortly: (§6)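 Swiss mice inoculated ip with 1 × 10⁶ EAC cells, then treated ip with compound in saline/10% propylene glycol, single dose or 7 daily doses, starting 24 h later. Five mice per dose; vehicle controls. Treated median survival time expressed as percent of control; >125 counted active.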

A short description of experiment [8]: Effect on the survival of mice bearing ascites tumor at the dose of 30 mg/kg. Format: functional, Mus musculus. A digest of the protocol:
as §2

Experiment [9] is described as follows: Effect on the survival of mice bearing ascites tumor in percent controls at the dose of 20 mg/kg. Format: functional, Mus musculus. Put shortly:
as §6

A short description of experiment [10]: Effect on the survival of mice bearing ascites tumor in extremes treated at the dose of 140 mg/kg. It is filed as functional, Mus musculus. A digest of the protocol: as §4
The nature of experiment [11]: Percent inhibition of ascites cell at the dose of 20 mg/kg. It is filed as functional. The settings on record: Mus musculus. A digest of the protocol: as §5
A short description of experiment [12]: Effect on the survival of mice bearing ascites tumor in percent controls at the dose of 210 mg/kg. It is filed as functional, Mus musculus. Put shortly: as §6
Experiment [13] is described as follows: Percent inhibition of ascitic fluid at the dose of 20 mg/kg. The settings on record: Mus musculus. It is filed as functional. Put shortly: as §5
Experiment [14] is described as follows: Effect on the survival of mice bearing ascites tumor in percent controls at the dose of 30 mg/kg. It is filed as functional, Mus musculus. A digest of the protocol:
as §6

Experiment [15] in a line: Effect on the survival of mice bearing ascites tumor at the dose of 210 mg/kg. It is filed as functional, Mus musculus. Put shortly: as §2
Experiment [16] is described as follows: Effect on the survival of mice bearing ascites tumor at the dose of 20 mg/kg. It is filed as functional, Mus musculus. A digest of the protocol: as §2
The nature of experiment [17]: Effect on the survival of mice bearing ascites tumor in extremes treated at the dose of 210 mg/kg. Format: functional, Mus musculus. Put shortly:
as §4

The test system of experiment [18] is L1210. The description is as §3. Format: functional, cell-based. Particulars: Mus musculus. A digest of the protocol:
(§7)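 CCRF-CEM human lymphoblastoid or L1210/0 mouse leukemia cells incubated with a range of compound concentrations at 37 °C for 48 h; IC50 (μM) taken from cell growth.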
This is another data set of the same source.

Experiment [19] has as its system CCRF-CEM. Description: (§8) Effect on CCRF-CEM cells in culture. Format: functional, cell-based. Particulars: Homo sapiens. Put shortly:
as §7

Experiment [20] is described as follows: Effect on the survival of mice bearing ascites tumor in extremes treated at the dose of 10 mg/kg. Format: functional, Mus musculus. Put shortly: as §4
Experiment [21] in a line: Effect on the survival of mice bearing ascites tumor in percent controls at the dose of 70 mg/kg. It is filed as functional, Mus musculus. A digest of the protocol:
as §6

Experiment [22] is described as follows: Effect on the survival of mice bearing ascites tumor at the dose of 70 mg/kg. It is filed as functional, Mus musculus. Put shortly:
as §2

A short description of experiment [23]: Effect on the survival of mice bearing ascites tumor in percent controls at the dose of 10 mg/kg. Format: functional, Mus musculus. A digest of the protocol:
as §6

A short description of experiment [24]: Effect on the survival of mice bearing ascites tumor at the dose of 10 mg/kg. Format: functional, Mus musculus. Put shortly: as §2
In experiment [25] the test system is L1210. Description: Effect on L1210/0 cells (mouse leukemia cells) in culture.
A short description of experiment [26]: Effect on the survival of mice bearing ascites tumor in extremes treated at the dose of 70 mg/kg. Format: functional, Mus musculus. A digest of the protocol:
as §4

A short description of experiment [27]: Drug evaluation at the dose of 20 mg/kg by calculating fluid weight; 2/2.5. It is filed as functional, Mus musculus. A digest of the protocol:
as §5

A short description of experiment [28]: Drug evaluation at the dose of 20 mg/kg by counting the average ascites cells number; 100/123. It is filed as functional, Mus musculus. A digest of the protocol:
as §5

Experiment [29] in a line: Drug evaluation at the dose of 20 mg/kg by calculating fluid weight; 0.8/2. Format: functional, Mus musculus. A digest of the protocol:
as §5

Experiment [30] concerns CCRF-CEM. Described as §8. It is filed as functional, cell-based. Particulars: Homo sapiens. Put shortly: as §1
This is another data set of the same source.

Experiment [31] can be described thus: Drug evaluation at the dose of 20 mg/kg by counting the average ascites cells number; 35/150. It is filed as functional, Mus musculus. A digest of the protocol: as §5

Each structure is given as a SMILES string.

The IC50 is the concentration that gives 50% inhibition. Low values mean higher potency, high ones lower potency. A word on the inhibition in vivo: it is the share of the control response that was lost under treatment. A low value points to a weak effect. Take `O=C(C#Cc1cnc(O)nc1O)c1ccccc1Cl`: the concentration for half-maximal inhibition (IC50) was determined as 2200 nM in experiment [1] and 2000 nM in [3]. In addition, the Survival treated in experiment [2] is given as 16.5; in experiment [8], 18.5; in experiment [15], 26.5; in experiment [16], 16.5. The Extremes treated turned out to be 17 in [4], 20 in experiment [5], 18 in experiment [10] and 27 in [17]. Besides, the T/C in experiment [6] was found to be 0.358. For the same compound, the Controls is recorded as 127% in experiment [7], 127% in [9], 204% in experiment [12] and 142% in [14]. In addition, the inhibition in vivo at 20 mg/kg worked out at 64.2% in experiment [11] and 37.5% in experiment [13].

On to `O=c1[nH]cc(F)c(=O)[nH]1` [FLUOROURACIL], for which the Survival treated in [2] was 11; in [16], 41. In addition, the Extremes treated in [4] was 45; in experiment [10], 14. In addition, the IC50 was determined as 300 nM in experiment [18] and 2000 nM in experiment [19]. For the same compound, the Controls came to 92% in experiment [7] and 342% in experiment [9].

Consider `Cc1ccc(C(=O)C#Cc2cnc(O)nc2O)cc1`, for which the IC50 amounted to 2250 nM in experiment [1] and 1900 nM in experiment [25]. Also, the Extremes treated in [20] was determined as 14; in [4], 23; in [10] it was 35; in experiment [26], 31. The Survival treated in experiment [2] is on record as 34.5; in [22], 30; in experiment [24], 13; in experiment [16], 20.5. Moreover, the Controls in [21] was 260%; in experiment [7], 300%; in experiment [9] it was 178%; in experiment [23], 113%.

Regarding `COc1ccc(C(=O)C#Cc2cnc(O)nc2O)cc1`, the IC50 in experiment [1] amounted to 2300 nM; in experiment [3], 2000 nM. The Survival treated in experiment [2] came out at 14; in [8], 12; in experiment [15], 14; in [16], 18. For the same compound, the Extremes treated in experiment [4] was determined as 19; in experiment [5], 13; in [10] it was 15; in experiment [17], 16. The values for the T/C in experiment [27] and in experiment [28] were 0.8 and 0.813, respectively. In addition, the Controls stood at 127% in experiment [7], 164% in experiment [9], 127% in experiment [12] and 109% in experiment [14]. In addition, the results for the inhibition in vivo at 20 mg/kg in experiment [11] and in experiment [13] were 19.1% and 20%, respectively.

In the case of `O=C(C#Cc1cnc(O)nc1O)c1ccccc1`, the Survival treated in experiment [2] was found to be 36.5; in experiment [8], 17.5; in experiment [15], 21.5; in [16], 22. Also, the results for the IC50 in experiment [3] and in experiment [30] were 650 nM and 2000 nM, respectively. Further, the Extremes treated in [4] stood at 23; in experiment [5] it was 18; in experiment [10], 39; in experiment [17], 22. Besides, the results for the T/C in [29] and in [31] were 0.4 and 0.233, respectively. Moreover, the Controls in [7] is recorded as 281%; in experiment [9], 169%; in experiment [12] it was 165%; in [14], 134%. In addition, the inhibition in vivo at 20 mg/kg in [11] is 76%; in experiment [13], 60%.
